{"source": "paper PMC3954597", "about": "(Biochemistry, 2014)", "key": {"R47E PTP1B": {"target": "T1, R47E PTP1B (Homo sapiens, UniProt P18031, R47E)", "T1 sequence (P18031 1-321 R47E)": "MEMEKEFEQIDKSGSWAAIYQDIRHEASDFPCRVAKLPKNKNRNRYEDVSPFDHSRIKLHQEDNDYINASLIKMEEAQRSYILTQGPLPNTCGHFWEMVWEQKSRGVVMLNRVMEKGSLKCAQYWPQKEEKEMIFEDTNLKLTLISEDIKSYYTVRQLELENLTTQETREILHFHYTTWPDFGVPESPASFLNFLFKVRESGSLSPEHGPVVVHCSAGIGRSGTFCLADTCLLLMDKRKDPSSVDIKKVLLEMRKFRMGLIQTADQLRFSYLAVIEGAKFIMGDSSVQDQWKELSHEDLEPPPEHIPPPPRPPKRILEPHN", "experiment": "PTP assay, R47E PTP1B", "assay_type": "biochemical", "in_short": "(§1)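 E. coli-expressed catalytic domains were used: wild-type, R24M or R47E PTP1B (aa 1–321), and SHP-1 (aa 205–595). Reactions started with PTP (0.5–20000 nM final) and dephosphorylation was monitored continuously at 282 nm. kcat, KM and kcat/KM came from initial-rate fits (Michaelis–Menten, or V = kcat[E][S]/KM when KM >> [S]) or from fits of progress curves.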"}, "R24M PTP1B": {"target": "T2, R24M PTP1B (Homo sapiens, UniProt P18031, R24M)", "T2 sequence (P18031 1-321 R24M)": "T1 sequence (P18031 1-321 R47E) with R24M, E47R", "experiment": "PTP assay, R24M PTP1B", "assay_type": "biochemical", "in_short": "as §1"}, "SHP-1": {"target": "SHP-1 (Homo sapiens, UniProt P29350)", "sequence (P29350 205-595)": "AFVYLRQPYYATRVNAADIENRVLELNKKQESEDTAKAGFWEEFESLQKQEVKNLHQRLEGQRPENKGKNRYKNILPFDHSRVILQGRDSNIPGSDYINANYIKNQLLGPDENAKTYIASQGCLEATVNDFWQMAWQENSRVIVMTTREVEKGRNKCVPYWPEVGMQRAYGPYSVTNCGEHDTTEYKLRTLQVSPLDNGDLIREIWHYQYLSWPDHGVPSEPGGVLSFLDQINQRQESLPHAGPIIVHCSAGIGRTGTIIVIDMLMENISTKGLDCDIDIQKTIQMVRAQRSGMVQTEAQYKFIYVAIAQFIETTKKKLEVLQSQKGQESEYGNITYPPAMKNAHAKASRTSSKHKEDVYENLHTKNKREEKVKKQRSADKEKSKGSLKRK", "conditions": "catalytic domain; cited from earlier work"}, "SHP-2": {"target": "T3, SHP-2 (Homo sapiens, UniProt Q06124)", "T3 sequence (Q06124 199-593)": "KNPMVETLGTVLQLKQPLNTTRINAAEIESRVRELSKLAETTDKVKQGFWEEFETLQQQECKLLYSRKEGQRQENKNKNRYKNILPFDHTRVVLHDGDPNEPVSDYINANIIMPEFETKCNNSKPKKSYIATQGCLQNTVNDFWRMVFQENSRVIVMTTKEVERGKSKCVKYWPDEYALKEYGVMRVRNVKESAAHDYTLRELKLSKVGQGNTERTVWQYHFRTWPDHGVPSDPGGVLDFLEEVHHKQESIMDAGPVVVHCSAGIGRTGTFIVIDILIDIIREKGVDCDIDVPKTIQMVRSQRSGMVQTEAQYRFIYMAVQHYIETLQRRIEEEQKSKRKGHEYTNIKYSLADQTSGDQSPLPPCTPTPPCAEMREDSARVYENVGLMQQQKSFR", "conditions": "catalytic domain; cited from earlier work"}}, "note": "Numbering of substitutions follows the chain as printed. “And” between values parts separate entries of the source, which are not always exact repeats. Equal entries are not always repeated."}
{"substance": "Ac-SASASpYSASA-NH2", "values": [{"measurement": "Km", "setting": "R47E PTP1B; R47E PTP1B aa 1–321, pH 7.4", "value": "12 ± 1", "unit": "µM"}, {"measurement": "kcat", "setting": "R47E PTP1B; R47E PTP1B aa 1–321, pH 7.4", "value": "35 ± 1", "unit": "s⁻¹"}, {"measurement": "kcat/KM x 10^7", "setting": "R47E PTP1B; R47E PTP1B aa 1–321, pH 7.4", "value": "0.29 x 10^7 M^−1 s^−1"}, {"measurement": "WT/R47E", "setting": "R47E PTP1B; ratio of kcat/KM, WT over R47E PTP1B (fold decrease by the mutation)", "value": 0.79}, {"measurement": "Km", "setting": "R24M PTP1B; R24M PTP1B aa 1–321, pH 7.4", "value": "14 ± 0.6", "unit": "µM"}, {"measurement": "kcat", "setting": "R24M PTP1B; R24M PTP1B aa 1–321, pH 7.4", "value": "42 ± 2", "unit": "s⁻¹"}, {"measurement": "kcat/KM x 10^7", "setting": "R24M PTP1B; R24M PTP1B aa 1–321, pH 7.4", "value": "0.30 x 10^7 M^−1 s^−1"}, {"measurement": "WT/R24M", "setting": "R24M PTP1B; ratio of kcat/KM, WT over R24M PTP1B (fold reduction by the mutation)", "value": 0.77}, {"measurement": "Km", "setting": "SHP-1", "value": "1.99 mM and 2 mM"}, {"measurement": "kcat", "setting": "SHP-1", "value": "26 ± 4 s^−1 and 26 ± 4 ^c s^−1"}, {"measurement": "kcat/KM x10^6", "setting": "SHP-1", "value": "0.013 x10^6 M^−1 s^−1"}, {"measurement": "Km", "setting": "SHP-2", "value": "2.3 ± 0.4", "unit": "mM"}, {"measurement": "kcat", "setting": "SHP-2", "value": "42 ± 5 s^−1 and 42 ± 5 ^c s^−1"}, {"measurement": "kcat/KM x10^6", "setting": "SHP-2", "value": "0.018 x10^6 M^−1 s^−1 and 0.018 ^c x10^6 M^−1 s^−1"}]}
